Experimental data: paper PMC4876142 (Pharmacology Research & Perspectives, 2016)
“Also recorded” adds a separate entry of the source. Values belong to the compound of their own block, whether it stands above or below them.

How the values were obtained:
[1] = tested on: TRPC6-like channel; conditions: 500 μmol/L; without affecting channel conductance; ref Ilatovskaya et al. 2011; cited from earlier work
[2] = molecular target: TRPM2 (Homo sapiens, UniProt O94759); test: Ca2+ measurement in HEK293 cells transfected with TRPM2; format: cell-based
[3] = tested on: mouse; conditions: ref Tajino et al. 2007; cited from earlier work
[4] = tested on: TRPC5; conditions: read-out: IC50 for TRPC5; ref Jiang et al. 2012; cited from earlier work
[5] = tested on: wild-type control HEK293 cells; test: Whole-cell patch clamp in wild-type control HEK293 cells; format: cell-based, human; conditions: 10 and 30 μmol/L Dic; cells without TRPM3s
Summary of the method: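 Untransfected HEK293 cells, whole-cell mode, 2.5–5 MΩ electrodes, 25 ± 1°C. Pipette (mmol/L): Cs-aspartate 110, CsCl 30, MgCl2 1, HEPES 10, EGTA 1, Na2ATP 2, pH 7.2. HEPES-buffered bath at pH 7.4 with 2.2 CaCl2. Ramps from −110 to +90 mV (400 msec) every 10 sec from −10 mV holding. Junction potential corrected, leak uncorrected. Test compound at 10 and 30 μmol/L.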

[6] = molecular target: human TRPM3 isoforms (Homo sapiens, UniProt Q9HCF6); format: cell-based; conditions: concentration-dependent
[7] = tested on: human TRPM3-S; test: Whole-cell patch clamp, constitutive spontaneous currents in HEK-TRPM3-S cells; format: cell-based; conditions: 10 and 30 μmol/L Dic; absence of PregS
[8] = tested on: TRPM8; test: Ca2+ measurement in HEK293 cells transfected with TRPM8; format: cell-based, human; conditions: 100 μmol/L Dic; Men 100 μmol/L
[9] = tested on: human TRPM3s (TRPM3_1325, TRPM3-3, TRPM3-9); test: Whole-cell patch clamp in HEK-TRPM3s cells; format: cell-based
[10] = molecular target: TRPV4 (Homo sapiens, UniProt Q9HBA0); test: Ca2+ measurement in HEK293 cells transfected with TRPV4; format: cell-based
[11] = tested on: human COX-1 / COX-2; conditions: times potent for COX-1; ref Jett et al. 1999; cited from earlier work
[12] = molecular target: human TRPM3-3 (Homo sapiens, UniProt Q9HCF6); format: cell-based; conditions: 100 μmol/L Dic applied during sustained response; Nif 30 μmol/L
[13] = tested on: guinea pig ileum; conditions: ref Fujimoto et al. 2006; cited from earlier work
[14] = tested on: mouse TRPM3α2 (mTRPM3α2); conditions: read-out: IC50 against mTRPM3α2; ref Klose et al. 2011; cited from earlier work
[15] = molecular target: endogenous TRPM3 in nIMR-32 cells (Homo sapiens, UniProt Q9HCF6); test: Ca2+ measurement in differentiated neuronal IMR-32; format: cell-based; conditions: 30 μmol/L; some nIMR-32 cells, not non-neuronal IMR-32 cells
endogenous TRPM3 in nIMR-32 cells, sequence (Q9HCF6 whole entry): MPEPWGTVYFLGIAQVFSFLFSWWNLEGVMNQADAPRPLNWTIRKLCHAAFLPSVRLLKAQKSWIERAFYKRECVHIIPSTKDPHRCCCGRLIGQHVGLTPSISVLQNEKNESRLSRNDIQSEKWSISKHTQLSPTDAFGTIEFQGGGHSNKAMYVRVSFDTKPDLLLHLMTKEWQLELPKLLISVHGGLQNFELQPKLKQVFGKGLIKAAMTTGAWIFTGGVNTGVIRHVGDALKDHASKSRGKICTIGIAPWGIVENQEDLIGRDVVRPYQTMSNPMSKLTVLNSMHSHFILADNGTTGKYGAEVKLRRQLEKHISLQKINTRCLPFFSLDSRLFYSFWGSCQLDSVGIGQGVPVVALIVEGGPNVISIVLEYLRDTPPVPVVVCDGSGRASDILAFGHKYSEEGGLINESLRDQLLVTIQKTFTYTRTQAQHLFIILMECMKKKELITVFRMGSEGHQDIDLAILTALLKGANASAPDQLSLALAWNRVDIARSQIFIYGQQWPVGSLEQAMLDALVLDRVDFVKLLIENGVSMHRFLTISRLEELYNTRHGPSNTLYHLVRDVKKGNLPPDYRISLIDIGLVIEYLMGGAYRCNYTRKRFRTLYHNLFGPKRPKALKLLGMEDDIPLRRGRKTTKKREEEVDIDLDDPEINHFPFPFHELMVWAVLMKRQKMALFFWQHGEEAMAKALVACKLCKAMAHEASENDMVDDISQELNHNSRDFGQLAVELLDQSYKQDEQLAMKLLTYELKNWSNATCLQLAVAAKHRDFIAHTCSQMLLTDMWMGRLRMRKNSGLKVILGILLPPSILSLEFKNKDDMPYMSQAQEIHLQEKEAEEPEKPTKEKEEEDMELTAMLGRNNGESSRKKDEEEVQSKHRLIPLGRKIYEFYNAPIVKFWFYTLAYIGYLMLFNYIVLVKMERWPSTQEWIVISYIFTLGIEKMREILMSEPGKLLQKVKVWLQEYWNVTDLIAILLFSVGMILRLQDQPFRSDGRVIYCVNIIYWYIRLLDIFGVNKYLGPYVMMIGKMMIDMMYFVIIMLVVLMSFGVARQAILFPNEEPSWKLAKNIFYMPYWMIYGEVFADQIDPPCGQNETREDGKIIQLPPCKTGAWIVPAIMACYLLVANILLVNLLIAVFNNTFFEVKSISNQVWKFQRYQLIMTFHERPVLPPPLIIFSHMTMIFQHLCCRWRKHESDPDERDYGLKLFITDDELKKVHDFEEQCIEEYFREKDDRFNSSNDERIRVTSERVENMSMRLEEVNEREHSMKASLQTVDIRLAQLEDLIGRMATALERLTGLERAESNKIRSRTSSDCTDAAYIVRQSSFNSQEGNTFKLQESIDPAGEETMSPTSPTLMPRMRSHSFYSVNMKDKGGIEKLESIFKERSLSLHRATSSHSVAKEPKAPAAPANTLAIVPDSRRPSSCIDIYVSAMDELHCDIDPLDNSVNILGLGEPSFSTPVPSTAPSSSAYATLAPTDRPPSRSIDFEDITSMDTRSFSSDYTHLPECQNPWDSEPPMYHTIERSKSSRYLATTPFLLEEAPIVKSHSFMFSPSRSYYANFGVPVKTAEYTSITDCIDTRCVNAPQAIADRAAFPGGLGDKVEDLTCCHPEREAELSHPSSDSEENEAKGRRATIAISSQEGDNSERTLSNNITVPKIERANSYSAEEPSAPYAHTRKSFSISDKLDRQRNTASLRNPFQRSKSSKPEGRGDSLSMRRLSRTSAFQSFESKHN

human TRPM3 isoforms, sequence (Q9HCF6 whole entry, canonical isoform): as the sequence (Q9HCF6 whole entry) above
TRPM2, sequence (O94759 whole entry): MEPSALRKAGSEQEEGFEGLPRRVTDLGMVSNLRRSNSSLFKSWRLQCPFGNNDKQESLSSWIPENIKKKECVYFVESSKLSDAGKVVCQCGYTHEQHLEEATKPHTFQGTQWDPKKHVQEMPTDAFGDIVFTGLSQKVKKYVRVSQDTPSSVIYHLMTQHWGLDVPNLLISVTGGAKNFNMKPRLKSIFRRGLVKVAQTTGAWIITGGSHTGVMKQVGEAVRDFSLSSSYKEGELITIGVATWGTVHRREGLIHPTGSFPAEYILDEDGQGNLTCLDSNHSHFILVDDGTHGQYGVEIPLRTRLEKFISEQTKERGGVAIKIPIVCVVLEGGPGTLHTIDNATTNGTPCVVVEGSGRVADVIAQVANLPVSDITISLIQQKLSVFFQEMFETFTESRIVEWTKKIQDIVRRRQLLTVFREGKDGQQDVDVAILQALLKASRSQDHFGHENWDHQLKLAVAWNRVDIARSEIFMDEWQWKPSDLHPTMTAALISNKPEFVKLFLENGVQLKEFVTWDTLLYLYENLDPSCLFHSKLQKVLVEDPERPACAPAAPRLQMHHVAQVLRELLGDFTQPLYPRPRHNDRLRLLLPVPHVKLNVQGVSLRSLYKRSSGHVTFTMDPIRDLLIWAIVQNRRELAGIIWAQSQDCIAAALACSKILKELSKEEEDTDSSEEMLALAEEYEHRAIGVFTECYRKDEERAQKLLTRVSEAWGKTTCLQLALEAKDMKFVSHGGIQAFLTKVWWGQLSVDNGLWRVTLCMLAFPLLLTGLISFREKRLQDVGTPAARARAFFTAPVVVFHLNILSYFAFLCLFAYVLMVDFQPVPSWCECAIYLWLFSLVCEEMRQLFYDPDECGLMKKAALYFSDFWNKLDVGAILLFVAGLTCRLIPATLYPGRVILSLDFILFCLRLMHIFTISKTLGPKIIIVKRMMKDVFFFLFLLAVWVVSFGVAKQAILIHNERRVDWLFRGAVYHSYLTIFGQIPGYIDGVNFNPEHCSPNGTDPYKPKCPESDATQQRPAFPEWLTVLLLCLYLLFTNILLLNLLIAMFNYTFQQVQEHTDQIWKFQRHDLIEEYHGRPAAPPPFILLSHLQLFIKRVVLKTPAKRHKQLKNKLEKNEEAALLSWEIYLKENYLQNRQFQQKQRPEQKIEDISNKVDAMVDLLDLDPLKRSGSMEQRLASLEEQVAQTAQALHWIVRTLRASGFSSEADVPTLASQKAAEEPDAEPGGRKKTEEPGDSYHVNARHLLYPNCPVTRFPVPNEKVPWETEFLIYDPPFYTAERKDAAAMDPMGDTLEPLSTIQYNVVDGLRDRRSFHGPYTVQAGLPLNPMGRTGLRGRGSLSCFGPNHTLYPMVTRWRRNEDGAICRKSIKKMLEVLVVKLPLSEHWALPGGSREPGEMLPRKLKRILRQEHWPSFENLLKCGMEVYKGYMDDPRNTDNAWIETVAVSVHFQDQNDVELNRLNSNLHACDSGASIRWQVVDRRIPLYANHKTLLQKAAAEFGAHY
TRPV4, sequence (Q9HBA0 whole entry): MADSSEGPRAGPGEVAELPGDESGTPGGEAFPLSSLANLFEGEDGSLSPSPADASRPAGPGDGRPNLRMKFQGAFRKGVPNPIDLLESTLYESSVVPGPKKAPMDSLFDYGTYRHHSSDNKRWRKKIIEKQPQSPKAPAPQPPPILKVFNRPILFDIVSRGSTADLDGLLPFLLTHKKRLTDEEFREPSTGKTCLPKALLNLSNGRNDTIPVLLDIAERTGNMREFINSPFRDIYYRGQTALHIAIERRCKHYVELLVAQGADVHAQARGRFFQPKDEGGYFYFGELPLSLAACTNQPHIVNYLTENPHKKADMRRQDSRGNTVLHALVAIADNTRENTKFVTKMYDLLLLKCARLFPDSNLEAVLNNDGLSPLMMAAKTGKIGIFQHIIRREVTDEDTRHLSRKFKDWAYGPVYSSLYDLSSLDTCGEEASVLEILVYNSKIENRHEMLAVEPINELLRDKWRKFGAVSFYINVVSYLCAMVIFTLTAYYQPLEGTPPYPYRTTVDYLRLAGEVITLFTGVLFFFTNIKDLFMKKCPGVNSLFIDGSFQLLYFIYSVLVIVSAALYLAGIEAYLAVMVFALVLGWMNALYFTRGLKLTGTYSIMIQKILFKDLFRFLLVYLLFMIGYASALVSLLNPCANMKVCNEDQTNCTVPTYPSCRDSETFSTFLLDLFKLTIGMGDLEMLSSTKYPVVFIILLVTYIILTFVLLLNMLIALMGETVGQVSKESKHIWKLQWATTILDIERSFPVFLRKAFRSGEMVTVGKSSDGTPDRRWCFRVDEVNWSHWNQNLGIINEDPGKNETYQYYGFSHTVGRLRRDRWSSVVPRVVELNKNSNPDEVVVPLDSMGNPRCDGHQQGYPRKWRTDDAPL

IC50 [2]: > 100 µM
effect on H2O2-induced Ca2+ response ([2]; 100 μmol/L Dic, H2O2 1 mmol/L): failed to inhibit
effect on Nif-induced TRPM3-dependent Ca2+ responses ([6]; 30 μmol/L Nif): significantly inhibited
IC50 [10]: > 100 µM
effect on GSK-induced Ca2+ response ([10]; 100 μmol/L Dic, GSK 3 nmol/L): failed to inhibit
Nif-evoked sustained Ca2+ response versus PregS response [12]: clearly resistant
Compound: O=C(O)Cc1ccccc1Nc1c(Cl)cccc1Cl [Dic, diclofenac]
effect on TRPC6-like channel activity [1]: decreased
effect on Men-evoked hyperthermia [3]: no effects
IC50 [4]: 170 µM
effect on small basal currents evoked by ramp voltage commands [5]: did not affect
effect on constitutive spontaneously active TRPM3-S currents [7]: substantially inhibited; also recorded: significantly inhibited
effect on Men-induced Ca2+ response [8]: failed to inhibit; also recorded: resistant
reversibility of current inhibition after withdrawal ([9]; 10 and 30 μmol/L Dic, 30 μmol/L PregS): immediately reversed
effect on PregS-evoked inward and outward currents ([9]; 10 and 30 μmol/L Dic, 30 μmol/L PregS, whole-cell): inhibited
voltage dependence of inhibition ([9]; comparison between -80 mV and +80 mV): voltage‐independent
preference to inhibit COX-1 than COX-2 [11]: 1.6 times
effect on capsaicin-induced ileum relaxation [13]: no effects

Compound: COc1ccc2c(c1)c(CC(=O)O)c(C)n2C(=O)c1ccc(Cl)cc1 [Ind, indomethacin]
preference to inhibit COX-1 than COX-2 [11]: 25 times

agonist effect on intracellular Ca2+ concentration [6]: induced Ca^2+ response
Compound: COC(=O)C1=C(C)NC(C)=C(C(=O)OC)C1c1ccccc1[N+](=O)[O-] [Nif, nifedipine]

Compound: Cc1cccc(Nc2ccccc2C(=O)O)c1C [mefenamic acid]
IC50 [14]: 6.6 µM

agonist Ca2+ response in nIMR-32 cells [15]: evoked a Ca^2+ response
agonist effect on intracellular Ca2+ concentration [6]: induced elevation
Compound: pregnenolone sulfate [PregS]
